Experimental data collected from several papers.
Each line is one published result; the experiments were not run side by side.
Target: Serine/threonine-protein kinase 38-like (STK38L, Homo sapiens, UniProt Q9Y2H1)

SMILES	observed	mode	technique	cells	concentration	endpoint	value
CN(C)C(=O)Cn1cc(-c2nc([C@@](C)(c3ccc(-c4cnc(N)nc4)cc3)C3CC3)no2)cn1	binding		competition with immobilised ligand		1 µM	remaining binding	91%
Cn1c2c(c3ccc(Cl)c(Cl)c31)C(C#N)C1(CCN(C(=O)OC(C)(C)C)CC1)NC2=O (racemic)	thermal stability		DSF		10 µM	ΔTm	-0.1 °C
NS(=O)(=O)c1cc(NC(=O)Cc2ccccc2)ccc1Oc1cccc(Cl)c1	cell-free assay		competition with immobilised ligand		1 µM	remaining binding	100%
Cn1c2c(Cl)c(Cl)ccc2c2cc[nH]c(=O)c21	thermal stability		DSF		10 µM	ΔTm	0 °C
CCN1CCN(Cc2ccc(NC(=O)c3ccc(C)c(Oc4ccnc5[nH]ccc45)c3)cc2C(F)(F)F)CC1	target engagement in cells	inhibitor	chemoproteomics	Huh-7	10 µM	inhibition	-12.7%
N#CC1c2c([nH]c3c(Cl)c(Cl)ccc23)C(=O)NC12CCCCC2 (racemic)	thermal stability		DSF		10 µM	ΔTm	0.2 °C
O=c1nc(-c2ccccn2)sc2ccccc12	binding		competition with immobilised ligand		1 µM	remaining binding	66%
CCN1CCN(Cc2ccc(NC(=O)c3ccc(C)c(/C=C/c4cnc5[nH]ccc5c4OC)c3)cc2C(F)(F)F)CC1	target engagement in cells	inhibitor	chemoproteomics	A-375	50 nM	inhibition	-0.856%
Cc1c(C(=O)O)cc(-c2ccc(C3CCNCC3)cc2)c2ccc(-c3ccc(C(F)(F)F)cc3)cc12	binding		competition with immobilised ligand		1 µM	remaining binding	100%
Cn1c2c(Cl)c(Cl)ccc2c2cn[nH]c(=O)c21	thermal stability		DSF		10 µM	ΔTm	0.1 °C
CS(=O)(=O)N1CCCC(NC(=O)[C@H](CCC2CCCCC2)NC(=O)c2ccc(CNc3ncnc4c3nnn4-c3ccccc3)cc2)C1 (some centres unmarked)	binding		competition with immobilised ligand		1 µM	remaining binding	24%
O=C(Nc1cnn(-c2csc(C(=O)NC3COC3)c2)c1)Nc1ccccc1Cl	enzyme activity	inhibitor			5 µM	remaining activity	103%
CCN1CCC2(CC1)NC(=O)c1c(c3ccc(Cl)c(Cl)c3n1C)C2C#N (racemic)	thermal stability		DSF		10 µM	ΔTm	0 °C
COc1cc(-c2cc(-c3ccc(N4CCNCC4)cc3)cnc2C)cc(OC)c1OC	enzyme activity	inhibitor			1 µM	inhibition	0%
Cn1c2c(Cl)c(Cl)ccc2c2cc(N)[nH]c(=O)c21	thermal stability		DSF		10 µM	ΔTm	0.3 °C
CN(C)c1ncc(F)c(-c2cnn3ncccc23)n1	binding				1 µM	remaining binding	100%
CC(C)(O)[C@H]1CC[C@H](Nc2ccc3ncc(-c4cccc(C(F)(F)F)c4)n3n2)CC1	enzyme activity	inhibitor			1 µM	remaining activity	91.9%
CN(C(=O)c1ccccc1)c1cc(N(C)c2ccc3c(c2)CCc2ccc(C(=O)NCCN4CCOCC4)cc2C3=O)ccc1F	cell-free assay		competition with immobilised ligand		1 µM	remaining binding	47%
Nc1ncnc2occ(-c3ccc(NC(=O)Nc4cc(C(F)(F)F)ccc4F)cc3)c12	cell-free assay				20 µM	remaining signal	17%
O=C(Nc1cnn(-c2csc(C(=O)NC3COC3)c2)c1)Nc1c(F)cccc1Cl	enzyme activity	inhibitor			5 µM	remaining activity	94.8%
